Measured values as given in ChEMBL document CHEMBL4406821, “Novel dual inhibitors targeting CDK4 and VEGFR2 synergistically suppressed cancer progression and angiogenesis” (Eur J Med Chem, 2019).
pIC50: −log10 of the molar value. Calls of active or inactive are those of the source. No cut-off for these calls is given here.

Tests used:
[1] = AUC (0 to t) in Sprague-Dawley rat at 10 mg/kg, iv by HPLC-MS analysis; format: ADME, organism-based; conditions: in vivo
Procedure, shortened: (§1)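 Rats fitted with jugular vein catheters for serial blood sampling. Compound dissolved in saline with 5% (v/v) DMSO and given as a single 10 mg/kg dose iv or po after an overnight fast, n = 5 per group. Plasma isolated at once and measured by HPLC with tandem MS detection. Parameters derived by noncompartmental fitting.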

[2] = biological target: Serine/threonine-protein kinase PAK 6 (Homo sapiens) (UniProt Q9NQU5); test: Inhibition of recombinant human PAK6 (382 to end residues) at 1 uM using RRRLSFAEPG as substrate incubated for 40 mins in presence of [gamma-33P]-ATP by scintillation counting method relative to control
T47D = test: Antiproliferative activity against human T47D cells assessed as reduction in cell viability at 20 to 40 nM incubated for 48 hrs by EdU staining based laser scanning confocal microscopy; format: functional
Procedure, shortened: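 Cells, 5×10^4, were seeded in 24-well plates and treated for 48 h. They were then labeled using an EdU Apollo 488 imaging kit with Hoechst 33342 nuclear stain and imaged by laser scanning confocal microscopy. Percent EdU-positive cells = EdU-positive/Hoechst-stained × 100%.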

[3] = test system: Hepatocyte growth factor receptor (Homo sapiens), P08581 [D1246N]; test: Inhibition of recombinant human Met D1246N mutant (974 to end residues) at 1 uM using KKKGQEEEYVFIE as substrate incubated for 40 mins in presence of [gamma-33P]-ATP by scintillation counting method relative to control
[4] = biological target: Tyrosine-protein kinase ZAP-70 (Homo sapiens) (UniProt P43403); test: Inhibition of recombinant human full length ZAP70 at 1 uM using poly(Glu, Tyr) 4:1 as substrate incubated for 40 mins in presence of [gamma-33P]-ATP by scintillation counting method relative to control
[5] = biological target: Ribosomal protein S6 kinase alpha-3 (Homo sapiens) (UniProt P51812); test: Inhibition of recombinant human RSK2 (2 to end residues) at 1 uM using KKKNRTLSVA as substrate incubated for 40 mins in presence of [gamma-33P]-ATP by scintillation counting method relative to control
[6] = test system: Epidermal growth factor receptor (Homo sapiens), P00533 [L858R]; test: Inhibition of recombinant human EGFR L858R mutant (696 to end residues) at 1 uM using poly(Glu, Tyr) 4:1 as substrate incubated for 40 mins in presence of [gamma-33P]-ATP by scintillation counting method relative to control
Procedure, shortened: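 Kinase panel profiling at 1 μM performed by Eurofins KinaseProfiler; percent inhibition reported as mean of two independent experiments.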

[7] = biological target: Tyrosine-protein kinase BTK (Homo sapiens) (UniProt Q06187); test: Inhibition of recombinant full length human BTK at 1 uM using LSNLYHQGKFLQT as substrate incubated for 40 mins in presence of [gamma-33P]-ATP by scintillation counting method relative to control
Procedure, shortened: (§2)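 Tested at a single 1 uM in an outsourced commercial kinase-profiling panel, read as percent inhibition. Each value is the mean of two independent experiments.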

[8] = test system: Epidermal growth factor receptor (Homo sapiens), P00533 [T790M]; test: Inhibition of recombinant human EGFR T790M mutant (696 to end residues) at 1 uM using poly(Glu, Tyr) 4:1 as substrate incubated for 40 mins in presence of [gamma-33P]-ATP by scintillation counting method relative to control
HeLa [9] = test: Induction of apoptosis in human HeLa cells assessed as increase in early apoptotic cells at 20 to 40 nM incubated for 48 hrs by annexin V FITC and propidium iodide staining based flow cytometry; format: functional, cell-based
Procedure, shortened: (§3)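 Cells were treated for 48 h, stained with FITC Annexin V and PI, and analyzed by flow cytometry to count early and late apoptotic cells.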

[10] = biological target: Ephrin type-B receptor 1 (Homo sapiens) (UniProt P54762); test: Inhibition of recombinant human EPhB1 (564 to end residues) at 1 uM using KVEKIGEGTYGVVYK as substrate incubated for 40 mins in presence of [gamma-33P]-ATP by scintillation counting method relative to control
[11] = biological target: NUAK family SNF1-like kinase 2 (Homo sapiens) (UniProt Q9H093); test: Inhibition of recombinant human full length NUAK2 at 1 uM using KKKVSRSGLYRSPSMPENLNRPR as substrate incubated for 40 mins in presence of [gamma-33P]-ATP by scintillation counting method relative to control
[12] = biological target: Vascular endothelial growth factor receptor 2 (Homo sapiens, UniProt P35968); test: Inhibition of recombinant human VEGFR2 (790 to end residues) using myelin ba as substrate incubated for 40 mins by [gamma-33P]-ATP based radiometric assay
[13] = biological target: Mitogen-activated protein kinase kinase kinase 5 (Homo sapiens) (UniProt Q99683); test: Inhibition of recombinant human ASK1 (649 to 946 residues) at 1 uM using myelin ba as substrate incubated for 40 mins in presence of [gamma-33P]-ATP by scintillation counting method relative to control; procedure, shortened: as §2
[14] = biological target: Serine/threonine-protein kinase MRCK alpha (Homo sapiens) (UniProt Q5VT25); test: Inhibition of recombinant human MRCKalpha (1 to 473 residues) at 1 uM using KKRNRTLTV as substrate incubated for 40 mins in presence of [gamma-33P]-ATP by scintillation counting method relative to control
[15] = Cmax in Sprague-Dawley rat at 10 mg/kg, po by HPLC-MS analysis; format: ADME, organism-based; parameters: dose 10 mg/kg, route oral; conditions: in vivo; procedure, shortened: as §1
[16] = biological target: Serine/threonine-protein kinase 38-like (Homo sapiens) (UniProt Q9Y2H1); test: Inhibition of recombinant human NDR2 (83 to end residues) at 1 uM using RSRSRSRSRSRSRSR as substrate incubated for 40 mins in presence of [gamma-33P]-ATP by scintillation counting method relative to control
[17] = biological target: Platelet-derived growth factor receptor alpha (Homo sapiens) (UniProt P16234); test: Inhibition of recombinant human PDGFRalpha (550 to end residues) at 1 uM using poly(Glu, Tyr) 4:1 as substrate incubated for 40 mins in presence of [gamma-33P]-ATP by scintillation counting method relative to control; procedure, shortened: as §2
MDA-MB-231 = test: Induction of cell cycle arrest in human MDA-MB-231 cells assessed as accumulation in G2/M phase at 20 to 40 nM incubated for 36 hrs by propidium iodide staining based flow cytometry; format: functional
Procedure, shortened: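 Cells were treated with graded concentrations for 36 h, then fixed overnight in 70% ice-cold ethanol at 4°C and resuspended in PBS. Staining used 50 µg/ml PI plus 5 µg/ml RNase at 37°C for 30 min. DNA content was analysed by FACS to give G0/G1, S and G2/M fractions.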

[18] = Toxicity in NOD/SCID BALB/c mouse xenografted with human SiHa cells assessed as effect on blood parameter by measuring platelet content at 40 mg/kg, po administered once two days for 4 times by hematology analyzer; format: organism-based; conditions: in vivo
HeLa [19] = test: Induction of apoptosis in human HeLa cells assessed as increase in late apoptotic cells at 20 to 40 nM incubated for 48 hrs by annexin V FITC and propidium iodide staining based flow cytometry; format: functional, cell-based; procedure, shortened: as §3

Sequence of Mitogen-activated protein kinase kinase kinase 5 (Homo sapiens) (Q99683 whole entry, the tested form may be a part): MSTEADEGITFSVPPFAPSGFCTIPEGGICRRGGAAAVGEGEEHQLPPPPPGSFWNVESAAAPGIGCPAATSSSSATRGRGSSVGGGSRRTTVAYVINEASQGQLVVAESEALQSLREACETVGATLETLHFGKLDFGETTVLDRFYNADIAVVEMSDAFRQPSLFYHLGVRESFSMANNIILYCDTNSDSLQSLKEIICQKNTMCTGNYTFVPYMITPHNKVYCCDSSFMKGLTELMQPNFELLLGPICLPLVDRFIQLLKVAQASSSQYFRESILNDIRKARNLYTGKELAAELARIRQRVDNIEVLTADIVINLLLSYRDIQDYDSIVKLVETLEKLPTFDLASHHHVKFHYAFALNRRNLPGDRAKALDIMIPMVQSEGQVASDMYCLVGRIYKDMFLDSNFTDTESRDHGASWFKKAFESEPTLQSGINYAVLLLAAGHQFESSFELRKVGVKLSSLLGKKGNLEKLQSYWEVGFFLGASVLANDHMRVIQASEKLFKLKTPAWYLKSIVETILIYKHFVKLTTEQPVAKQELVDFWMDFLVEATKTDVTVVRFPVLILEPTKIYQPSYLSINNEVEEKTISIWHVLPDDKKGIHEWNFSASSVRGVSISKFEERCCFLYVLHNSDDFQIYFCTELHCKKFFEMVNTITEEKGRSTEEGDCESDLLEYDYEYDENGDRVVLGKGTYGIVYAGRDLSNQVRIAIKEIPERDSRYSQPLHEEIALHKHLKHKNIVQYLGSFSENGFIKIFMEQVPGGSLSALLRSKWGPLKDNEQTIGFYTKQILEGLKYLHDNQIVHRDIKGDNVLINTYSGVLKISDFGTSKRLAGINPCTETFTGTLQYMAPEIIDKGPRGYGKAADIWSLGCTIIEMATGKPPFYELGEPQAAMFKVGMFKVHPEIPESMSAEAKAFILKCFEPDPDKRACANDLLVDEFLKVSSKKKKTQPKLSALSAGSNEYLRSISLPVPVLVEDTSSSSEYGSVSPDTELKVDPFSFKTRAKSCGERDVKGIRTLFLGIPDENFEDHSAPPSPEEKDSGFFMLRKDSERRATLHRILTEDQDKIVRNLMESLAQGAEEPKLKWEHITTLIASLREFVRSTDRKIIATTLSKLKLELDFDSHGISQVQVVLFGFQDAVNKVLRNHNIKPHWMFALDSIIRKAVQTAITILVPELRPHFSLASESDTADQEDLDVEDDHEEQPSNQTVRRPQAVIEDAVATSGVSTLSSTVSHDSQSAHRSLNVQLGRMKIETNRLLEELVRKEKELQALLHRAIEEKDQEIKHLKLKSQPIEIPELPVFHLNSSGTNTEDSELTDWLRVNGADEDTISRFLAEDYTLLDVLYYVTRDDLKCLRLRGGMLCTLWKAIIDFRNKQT
Sequence of Epidermal growth factor receptor (Homo sapiens), P00533 [L858R] (P00533 whole entry L858R): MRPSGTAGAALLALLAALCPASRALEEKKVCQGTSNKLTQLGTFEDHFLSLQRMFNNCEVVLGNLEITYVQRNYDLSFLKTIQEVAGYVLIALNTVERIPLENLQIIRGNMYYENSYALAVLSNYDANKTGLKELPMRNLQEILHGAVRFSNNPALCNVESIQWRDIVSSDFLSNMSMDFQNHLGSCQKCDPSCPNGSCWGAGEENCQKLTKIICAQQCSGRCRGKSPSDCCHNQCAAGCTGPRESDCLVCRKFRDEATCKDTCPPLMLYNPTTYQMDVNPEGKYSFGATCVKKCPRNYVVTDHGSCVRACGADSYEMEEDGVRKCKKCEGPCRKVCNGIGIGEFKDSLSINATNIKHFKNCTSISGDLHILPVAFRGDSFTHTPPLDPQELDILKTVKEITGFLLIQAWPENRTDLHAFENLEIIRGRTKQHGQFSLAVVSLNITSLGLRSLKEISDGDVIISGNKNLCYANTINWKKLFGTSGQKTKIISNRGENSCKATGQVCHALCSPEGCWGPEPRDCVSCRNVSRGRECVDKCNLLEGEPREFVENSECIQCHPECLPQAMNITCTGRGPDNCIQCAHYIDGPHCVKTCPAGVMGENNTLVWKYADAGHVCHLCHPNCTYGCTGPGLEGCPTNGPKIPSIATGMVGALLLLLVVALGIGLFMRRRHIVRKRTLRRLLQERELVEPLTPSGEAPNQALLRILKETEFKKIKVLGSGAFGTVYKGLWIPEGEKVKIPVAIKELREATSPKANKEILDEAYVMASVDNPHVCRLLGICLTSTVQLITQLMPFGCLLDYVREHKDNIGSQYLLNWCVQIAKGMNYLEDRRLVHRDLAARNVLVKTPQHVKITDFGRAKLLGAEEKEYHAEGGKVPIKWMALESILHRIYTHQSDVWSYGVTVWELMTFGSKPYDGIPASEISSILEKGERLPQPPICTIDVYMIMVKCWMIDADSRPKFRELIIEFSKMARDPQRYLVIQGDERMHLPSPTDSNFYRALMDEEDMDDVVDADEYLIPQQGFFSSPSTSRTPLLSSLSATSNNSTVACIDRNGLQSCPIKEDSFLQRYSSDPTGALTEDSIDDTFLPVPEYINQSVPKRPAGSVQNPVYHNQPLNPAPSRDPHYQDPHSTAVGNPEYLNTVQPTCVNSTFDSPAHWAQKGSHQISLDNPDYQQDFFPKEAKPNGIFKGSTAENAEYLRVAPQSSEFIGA
Sequence of Epidermal growth factor receptor (Homo sapiens), P00533 [T790M] (P00533 whole entry T790M): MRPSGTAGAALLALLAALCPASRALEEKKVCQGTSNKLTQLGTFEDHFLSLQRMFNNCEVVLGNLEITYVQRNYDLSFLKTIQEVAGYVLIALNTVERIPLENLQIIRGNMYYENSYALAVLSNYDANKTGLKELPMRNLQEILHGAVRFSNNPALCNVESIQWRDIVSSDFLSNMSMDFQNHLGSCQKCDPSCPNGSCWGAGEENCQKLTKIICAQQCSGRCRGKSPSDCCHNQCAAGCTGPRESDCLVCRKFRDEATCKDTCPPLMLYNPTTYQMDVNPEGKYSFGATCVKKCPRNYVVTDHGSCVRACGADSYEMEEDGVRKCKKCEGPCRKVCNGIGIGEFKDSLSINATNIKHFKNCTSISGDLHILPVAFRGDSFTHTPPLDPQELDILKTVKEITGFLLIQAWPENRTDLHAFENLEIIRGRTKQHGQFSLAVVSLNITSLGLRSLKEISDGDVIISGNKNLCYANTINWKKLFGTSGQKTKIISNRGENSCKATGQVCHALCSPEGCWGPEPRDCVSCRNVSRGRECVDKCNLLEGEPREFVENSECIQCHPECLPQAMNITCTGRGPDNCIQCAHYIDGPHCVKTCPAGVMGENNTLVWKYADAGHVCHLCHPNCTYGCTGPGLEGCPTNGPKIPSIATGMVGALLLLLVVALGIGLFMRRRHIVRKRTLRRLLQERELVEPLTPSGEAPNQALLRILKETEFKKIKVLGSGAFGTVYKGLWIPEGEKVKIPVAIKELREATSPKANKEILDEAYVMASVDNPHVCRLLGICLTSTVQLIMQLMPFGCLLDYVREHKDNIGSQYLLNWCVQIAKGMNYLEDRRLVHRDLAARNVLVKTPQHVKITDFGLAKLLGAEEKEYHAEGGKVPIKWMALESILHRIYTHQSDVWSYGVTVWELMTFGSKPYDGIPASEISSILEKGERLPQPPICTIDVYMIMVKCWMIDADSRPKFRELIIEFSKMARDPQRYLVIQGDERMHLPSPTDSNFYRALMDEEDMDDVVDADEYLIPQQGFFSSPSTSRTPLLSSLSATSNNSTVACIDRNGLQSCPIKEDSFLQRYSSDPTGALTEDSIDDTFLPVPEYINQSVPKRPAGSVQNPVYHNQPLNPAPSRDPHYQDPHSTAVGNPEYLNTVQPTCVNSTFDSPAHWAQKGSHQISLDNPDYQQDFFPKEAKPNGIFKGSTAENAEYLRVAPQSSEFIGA
Sequence of Serine/threonine-protein kinase PAK 6 (Homo sapiens) (Q9NQU5 whole entry, looked up): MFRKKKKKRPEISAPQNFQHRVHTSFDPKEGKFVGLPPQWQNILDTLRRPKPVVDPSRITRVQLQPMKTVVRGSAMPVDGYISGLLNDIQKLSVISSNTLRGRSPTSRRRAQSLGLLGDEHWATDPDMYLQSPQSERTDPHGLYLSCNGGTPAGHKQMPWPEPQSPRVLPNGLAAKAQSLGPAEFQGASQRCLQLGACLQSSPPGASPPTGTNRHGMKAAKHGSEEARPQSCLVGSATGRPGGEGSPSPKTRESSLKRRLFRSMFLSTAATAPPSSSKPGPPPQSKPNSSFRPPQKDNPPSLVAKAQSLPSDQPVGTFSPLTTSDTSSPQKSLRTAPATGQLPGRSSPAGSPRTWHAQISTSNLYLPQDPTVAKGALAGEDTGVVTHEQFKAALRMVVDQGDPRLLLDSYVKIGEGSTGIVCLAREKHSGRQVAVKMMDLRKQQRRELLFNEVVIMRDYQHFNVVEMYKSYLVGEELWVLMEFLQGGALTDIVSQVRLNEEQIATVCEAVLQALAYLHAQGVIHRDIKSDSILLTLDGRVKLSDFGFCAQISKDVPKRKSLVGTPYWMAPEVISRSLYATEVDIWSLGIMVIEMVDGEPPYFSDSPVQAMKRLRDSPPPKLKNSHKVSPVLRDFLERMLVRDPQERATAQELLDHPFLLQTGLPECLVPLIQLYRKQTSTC
Sequence of Serine/threonine-protein kinase 38-like (Homo sapiens) (Q9Y2H1 2-464 limits assumed): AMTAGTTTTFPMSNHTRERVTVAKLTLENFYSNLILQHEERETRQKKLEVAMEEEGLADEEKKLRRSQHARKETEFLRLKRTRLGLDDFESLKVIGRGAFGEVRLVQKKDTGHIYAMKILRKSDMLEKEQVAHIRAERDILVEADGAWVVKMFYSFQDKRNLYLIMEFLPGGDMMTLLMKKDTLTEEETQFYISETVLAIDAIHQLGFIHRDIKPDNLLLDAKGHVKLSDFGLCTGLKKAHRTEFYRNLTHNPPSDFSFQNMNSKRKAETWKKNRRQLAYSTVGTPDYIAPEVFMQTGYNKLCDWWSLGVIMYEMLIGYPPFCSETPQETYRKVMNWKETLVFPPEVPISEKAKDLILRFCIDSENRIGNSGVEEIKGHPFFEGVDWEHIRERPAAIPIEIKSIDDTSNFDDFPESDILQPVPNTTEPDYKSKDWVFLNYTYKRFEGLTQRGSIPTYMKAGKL

Compound: Cc1ccc(NC(=O)C2(C(=O)Nc3ccc(Nc4ncc(F)c(-c5cc(F)c6nc(C)n(C(C)C)c6c5)n4)cc3)CC2)cc1
- AUC(0-t) [1]: 10000 ng·h/mL
- inhibition [2]: 12%
- inhibition (T47D): Active
- inhibition [3]: 51%
- inhibition [4]: 11%
- inhibition [5]: 19%
- inhibition [6]: 35%
- inhibition [7]: 0%
- inhibition [8]: 55%
- Activity (HeLa [9]): Active
- inhibition [10]: 66%
- inhibition [11]: 67%
- pIC50 [12]: 7.34
- inhibition [13]: 0%
- inhibition [14]: 21%
- Cmax [15]: 1000 ng/mL
- inhibition [16]: 33%
- inhibition [17]: 0%
- Activity (MDA-MB-231): Active
- Activity [18]: Non-Toxic
- Activity (HeLa [19]): Active
